pEC50, pIC50: −log10 of the molar value. Active and inactive are the calls of the source. The rule behind the calls is not given here.

Data set [1] concerns the target Free fatty acid receptor 1 (Homo sapiens, UniProt O14842). As to the kind of experiment: Agonist activity at human GPR40 expressed in human HEK293 cells assessed as increase in intracellular calcium flux after 10 mins by fluorescence assay. In kind it is functional, cell-based. A digest of the protocol:
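Human GPR40 activity read by calcium mobilization to give EC50. Mean ± SD, n = 3.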

For data set [2], the system named is Rattus norvegicus. As to the kind of experiment: Antidiabetic activity in Sprague-Dawley rat assessed as reduction in blood glucose excursion at 10 to 20 mg/kg, po administered 60 mins prior to glucose challenge by OGTT. It counts as functional, organism-based. A digest of the protocol:
(§1)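 OGTT in SD rats: compound given orally 60 min before a 3.0 g/kg glucose challenge. Blood glucose followed over time, and AUC0-60min or AUC0-120min calculated versus vehicle group. Mean ± SD, n = 8.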

Data set [3] concerns Rattus norvegicus. Kind of data set: Antidiabetic activity in Sprague-Dawley rat assessed as reduction in blood glucose AUC (0 to 60 mins) at 10 to 20 mg/kg, po administered 60 mins prior to glucose challenge by OGTT. It counts as functional, organism-based. A digest of the protocol:
as §1

The nature of data set [4]: Elimination half life in Sprague-Dawley rat at 3 mg/kg, po by LC-ESI-MS analysis. It counts as ADME, organism-based. The following applies: in vivo, read-out: beta t1/2 (converted). Put shortly:
(§2)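 SD rats dosed orally (3 or 10 mg/kg) or by intravenous injection (1 mg/kg). Plasma PK parameters derived per route: Cmax, AUC0-t, Tmax, t1/2 and F after oral dosing; CL, AUC0-t, MRT, t1/2 and Vdss after iv dosing. Mean ± SD from three independent experiments (n = 3).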

A short description of data set [5]: AUC (0 to t) in Sprague-Dawley rat at 10 mg/kg, po by LC-ESI-MS analysis. In kind it is ADME, organism-based. The following applies: in vivo. Put shortly: as §2
The nature of data set [6]: Elimination half life in Sprague-Dawley rat at 10 mg/kg, po by LC-ESI-MS analysis. It counts as ADME, organism-based. The following applies: in vivo, read-out: beta t1/2 (converted). Put shortly:
as §2

Data set [7] can be described thus: Clearance in Sprague-Dawley rat at 1 mg/kg, iv by LC-ESI-MS analysis. It counts as ADME, organism-based. The following applies: in vivo. Put shortly: as §2
The nature of data set [8]: Elimination half life in Sprague-Dawley rat at 1 mg/kg, iv by LC-ESI-MS analysis. In kind it is ADME, organism-based. The following applies: in vivo, read-out: beta t1/2 (converted). Put shortly:
as §2

Data set [9] is described as follows: Volume of distribution at steady state in Sprague-Dawley rat at 1 mg/kg, iv by LC-ESI-MS analysis. It counts as ADME, organism-based. The following applies: in vivo, read-out: Vdss. A digest of the protocol: as §2
Data set [10] has as its system Hepatocyte. As to the kind of experiment: Toxicity in sandwich-cultured Sprague-Dawley rat hepatocytes assessed as inhibition of hepatobiliary transport by measuring biliary excretion index at 5 to 40 uM after 15 mins in presence of d8-TCA by LC-MS/MS analysis. In kind it is cell-based. The following applies: 0.25 h. A digest of the protocol:
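Sandwich-cultured rat hepatocytes incubated with compound and d8-TCA in standard (Ca2+-containing) or Ca2+-free buffer. Cellular d8-TCA measured, and the biliary excretion index calculated as the fraction of accumulated bile acid excreted into bile. Mean of three independent experiments.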

Data set [11] has as its target T1, Free fatty acid receptor 3 (Homo sapiens) (UniProt O14843).
T1 sequence (whole entry): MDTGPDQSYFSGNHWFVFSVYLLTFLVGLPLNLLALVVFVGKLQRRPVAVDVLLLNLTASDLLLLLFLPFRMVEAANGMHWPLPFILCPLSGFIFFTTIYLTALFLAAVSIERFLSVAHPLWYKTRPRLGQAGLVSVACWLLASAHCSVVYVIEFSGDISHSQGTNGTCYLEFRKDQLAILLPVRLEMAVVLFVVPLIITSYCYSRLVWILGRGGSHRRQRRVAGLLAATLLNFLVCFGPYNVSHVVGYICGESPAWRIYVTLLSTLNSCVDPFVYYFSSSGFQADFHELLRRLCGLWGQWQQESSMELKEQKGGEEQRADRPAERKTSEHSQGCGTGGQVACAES
As to the kind of experiment: Agonist activity at GPR41 (unknown origin) up to 100 uM. In kind it is functional.

Data set [12] concerns the target T2, Free fatty acid receptor 4 (Homo sapiens) (UniProt Q5NUL3).
T2 sequence (whole entry): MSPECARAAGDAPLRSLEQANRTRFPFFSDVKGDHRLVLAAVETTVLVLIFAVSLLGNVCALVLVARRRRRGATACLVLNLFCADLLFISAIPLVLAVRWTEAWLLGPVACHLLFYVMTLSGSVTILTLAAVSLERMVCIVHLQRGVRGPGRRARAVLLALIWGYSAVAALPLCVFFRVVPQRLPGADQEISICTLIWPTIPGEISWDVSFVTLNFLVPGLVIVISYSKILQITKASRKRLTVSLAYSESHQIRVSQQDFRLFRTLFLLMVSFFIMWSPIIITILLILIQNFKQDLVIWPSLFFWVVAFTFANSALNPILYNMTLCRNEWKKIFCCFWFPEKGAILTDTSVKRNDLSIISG
Kind of data set: Agonist activity at GPR120 (unknown origin) up to 100 uM. In kind it is functional.

Data set [13] concerns the target T3, Glucose-dependent insulinotropic receptor (Homo sapiens, UniProt Q8TDV5).
T3 sequence (Q8TDV5 whole entry): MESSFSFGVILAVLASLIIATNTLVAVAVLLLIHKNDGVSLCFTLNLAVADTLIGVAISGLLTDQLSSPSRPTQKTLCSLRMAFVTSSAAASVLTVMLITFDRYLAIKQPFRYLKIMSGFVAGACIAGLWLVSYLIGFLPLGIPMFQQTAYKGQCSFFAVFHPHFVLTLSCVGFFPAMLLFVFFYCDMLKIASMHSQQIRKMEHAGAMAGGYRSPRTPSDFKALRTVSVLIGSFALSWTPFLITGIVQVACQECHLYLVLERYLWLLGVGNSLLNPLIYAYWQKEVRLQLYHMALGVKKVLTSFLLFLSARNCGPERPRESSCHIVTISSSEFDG
Kind of data set: Agonist activity at GPR119 (unknown origin). In kind it is functional.

The target of data set [14] is T4, Cytochrome P450 1A2 (Homo sapiens, UniProt P05177).
T4 sequence (P05177 whole entry): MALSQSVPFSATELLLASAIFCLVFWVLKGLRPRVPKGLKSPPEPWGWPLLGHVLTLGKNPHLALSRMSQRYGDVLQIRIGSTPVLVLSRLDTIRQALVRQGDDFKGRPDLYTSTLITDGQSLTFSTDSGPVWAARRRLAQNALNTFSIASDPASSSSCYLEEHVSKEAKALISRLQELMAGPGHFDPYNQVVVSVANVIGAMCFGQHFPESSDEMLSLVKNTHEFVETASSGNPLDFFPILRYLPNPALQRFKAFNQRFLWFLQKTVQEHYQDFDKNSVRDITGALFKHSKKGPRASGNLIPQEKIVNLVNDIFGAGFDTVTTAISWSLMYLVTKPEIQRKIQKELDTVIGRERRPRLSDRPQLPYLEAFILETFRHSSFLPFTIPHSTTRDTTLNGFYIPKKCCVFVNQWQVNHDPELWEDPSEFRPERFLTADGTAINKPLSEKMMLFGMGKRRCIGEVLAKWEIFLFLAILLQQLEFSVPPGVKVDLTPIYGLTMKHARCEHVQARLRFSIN
Kind of data set: Inhibition of CYP1A2 (unknown origin). In kind it is ADME.

For data set [15], the system named is Salmonella typhimurium. Kind of data set: Mutagenicity in Salmonella typhimurium by Ames test. It counts as toxicity, organism-based. The following applies: salmonella enterica subsp. enterica serovar typhimurium.
For data set [16], the system named is Rattus norvegicus. Kind of data set: Subacute toxicity in Sprague-Dawley rat assessed as effect on organ coefficients at 50 to 100 mg/kg, po administered once daily for 2 weeks. It counts as organism-based. The following applies: in vivo, 336 h. Put shortly: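 SD rats dosed orally once daily for two weeks at 50 mg/kg and 100 mg/kg. Subacute toxicity was assessed over the dosing period from survival rate, behaviour, food intake and organ coefficients.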

Sequence of Free fatty acid receptor 1 (O14842 whole entry): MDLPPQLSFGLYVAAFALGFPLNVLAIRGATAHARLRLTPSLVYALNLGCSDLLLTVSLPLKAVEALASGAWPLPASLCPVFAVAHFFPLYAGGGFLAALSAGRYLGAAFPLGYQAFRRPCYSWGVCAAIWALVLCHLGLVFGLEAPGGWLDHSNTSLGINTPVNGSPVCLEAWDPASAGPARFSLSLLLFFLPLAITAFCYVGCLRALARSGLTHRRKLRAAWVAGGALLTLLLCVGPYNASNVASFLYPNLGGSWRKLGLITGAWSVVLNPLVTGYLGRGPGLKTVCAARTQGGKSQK

Take `CC#C[C@@H](CC(=O)O)c1ccc(OC[C@H]2COc3ccc(Cl)cc3O2)cc1`: the pEC50 is 7.30 in data set [1] and less than 4.00 in data set [13]. Moreover, the result in data set [2] and in data set [3] was Active. Further, the half-life was 16.1 h in data set [4], 25.7 h in [6] and 13.2 h in data set [8]. Moreover, the AUC(0-t) in data set [5] is 656 µg·h/mL. Further, the clearance in [7] was 0.17 mL/min/kg. In data set [9], the Vd amounted to 0.182 L/kg. In addition, the Activity result in [10], in data set [15] and in data set [16] was “Non-Toxic” throughout. Also, the outcome in data set [11] and in [12] was inactive. In [14], this compound had a pIC50 of less than 4.00.

The values above are taken from ChEMBL document CHEMBL4261634, “Design and optimization of 2,3-dihydrobenzo[b][1,4]dioxine propanoic acids as novel GPR40 agonists with improved pharmacokinetic and safety profiles” (Bioorg Med Chem, 2018).
